Compound activity deposited in PubChem BioAssay by several laboratories.
Phagocytosis inh – inhibitors of macrophage phagocytosis, primary screen, imaging, J774A.1 cells, IgG beads | inhibition, % at 5 µM | 110,000 compounds, 0.07% hits | J774A.1 macrophage IgG-bead phagocytosis | AID 1029, 2008;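 active means inhibition above the mean of the plate negative controls plus 5 SD, cut at about 13% in these data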;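 further: phagocytic index as fraction of beads internalized from green versus red external bead signal; plate controls were DMSO negative control for no effect and cytochalasin-D positive control for full effect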
HCT116 PTEN-null – growth suppression of PTEN-null HCT116, primary screen, cell-based, CellTiter-Glo; HCT116 PTEN-null viability, 60 h; stronger effect = lower value; viability, % at 10 µM; 140,000 compounds, 1.2% hits; AID 827, 2007;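 active means viability at or below a set limit, 4 SD under the median of all tested compounds, cut at about 3.7% in these data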;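 further: PTEN knockout HCT116 line with beta catenin targeted HCT116 as companion control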
HCT116 bCat-KO – primary screen for growth suppressors in beta-catenin knockout HCT116 cells (colon tumor, human) | HCT116 beta-catenin knockout viability, CellTiter-Glo, 60 h; stronger effect = lower value | viability, % at 10 µM | 140,000 compounds, 1.5% hits | AID 818, 2007;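 active means viability at or under a set limit, the compound median less 4 SD, cut at about 6% in these data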;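 further: 0% = Hyamine 1622 control at 20 µM and 100% = untreated cell control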
H69AR growth 86K – proliferation blockers of H69AR lung cancer cells, primary screen, cell-based, human, 86K library | AID 598, 2007 | 85,000 compounds, 6% hits | H69AR lung tumor viability, ATP luminescence, 72 h; stronger effect = lower value | viability, % at 10 µM;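 active means viability at or below 40%; inactive means viability above 40%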;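 further: multidrug resistant small cell line overexpressing MRP-1 efflux transporter; 100% = mean luminescence of untreated control wells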
Lung fibro prol – antiproliferative effect on LL 47 fibroblasts – human, LL 47 cells, CellTiter-Glo luminescence, primary screen; LL 47 human lung fibroblast viability, ATP luminescence; stronger effect = lower value; viability, % at 10 µM; 85,000 compounds, 1.1% hits; AID 719, 2007;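 active means viability at or below 50% in the single dose screen; inactive means viability above 50%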;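 further: compound exposure lasted 72 h before the ATP readout; 100% = median luminescence of untreated cell-only wells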
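Material: human LL 47 lung fibroblast cells; quantity: 1,150 cells/well; medium: IMEM plus 15% FBS; doses: 0.1% DMSO in all compound wells; timing: overnight attachment after seeding, then 72 h compound exposure at 37 °C; detection: CellTiter-Glo luminescence; measure: % viability of median cell-only signal; controls: cell-only wells, no compound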
HUVEC prolif 384 – inhibitors of HUVEC proliferation, primary screen, cell-based, 384-well; CellTiter-Glo luminescence, 72 h; stronger effect = lower value; viability, % at 10 µM (by protocol); 86,000 compounds, 1.1% hits; AID 648, 2007;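 active means viability at or below 30%; inactive means viability above 30%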;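 further: 100% = median luminescence of DMSO-only cell control wells on each plate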
Starred values were filed as active, the others as inactive; / = no result shown. The full list was thinned out, with hits kept by preference.

SMILES | Phagocytosis inh | HCT116 PTEN-null | HCT116 bCat-KO | H69AR growth 86K | Lung fibro prol | HUVEC prolif 384
COc1ccc(/C=N\NC(=O)C2=NNC(=O)C2C)cc1 (centres undefined) | / | 90 | 94 | / | / | /
O=C(c1ccco1)N1CCN(C/C=C/c2ccccc2)CC1 | 0 | 92 | 94 | 91 | 95 | 89
Cc1ccc(C(=O)NCc2ccco2)cc1Br | 0 | 105 | 103 | 95 | 101 | 103
COc1ccc(S(=O)(=O)NCC2CCC(C(=O)N3CCC4(CC3)OCCO4)CC2)cc1 (centres undefined) | / | 100 | 99 | / | / | /
C=CC(C)(C)c1cc2cc3ccoc3cc2oc1=O | / | 87 | 92 | / | / | /
O=C(NNC(=O)c1ccc(SCC2CCCO2)c([N+](=O)[O-])c1)c1ccc(Cl)c([N+](=O)[O-])c1 (centres undefined) | 2 | 82 | 77 | 6.1* | 63 | 64
CCOc1ccccc1NC(=O)N1CCCC1C(=O)Nc1ccc(NC(C)=O)cc1 (centres undefined) | 0 | 99 | 101 | 93 | 100 | 100
COc1ccccc1CNC(=O)c1cc2c(=O)n(C)c3ccccc3c2n1C | / | / | / | 26* | 91 | 51
Cc1ccccc1NC(=O)c1cc(C(=O)c2cc(Cl)ccc2O)cn(-c2ccccc2C)c1=O | / | 6 | 8 | / | / | /
CCOC(=O)c1cc(NC(=O)CSCCO)ccc1Cl | -3 | 91 | 88 | 15* | 97 | 105
Cc1[nH]n2c(=O)cc(-c3ccc([N+](=O)[O-])cc3)nc2c1-c1ccccc1 | / | / | / | 15* | 53 | 8.6*
O=C1CSC(c2ccccn2)N1c1cccc(Cl)c1 (centres undefined) | -2 | 94 | 87 | 98 | 104 | 105
O=C(O)C1CC(=O)N(c2ccc(OCc3ccc(Cl)cc3Cl)cc2)C1 (centres undefined) | / | 3.2* | 3.3* | 95 | 104 | 73
CCc1cc(-c2n[nH]c(C)c2-c2nc3ccccc3n2C)c(O)c(CN2CCN(C)CC2)c1O | -1 | 76 | 82 | 16* | / | 79
Cc1cc(C)nc(N(C#N)Cc2cccc3ccccc23)n1 | / | 93 | 96 | 74 | 88 | 96
O=C(NCC1CCN(c2ccc(S(=O)(=O)N3CCOCC3)cc2)CC1)c1ccc(Cl)cc1 | 0 | 57 | 62 | 35* | 86 | 88
CCCCn1c2c(c(=N)c3c1CCC3)CCC2 | 0 | 31 | 18 | 87 | 79 | 79
COc1cc(/C=C2/C(=O)c3cccc([N+](=O)[O-])c3C2=O)c(Br)cc1O | -5 | 10 | 7 | / | / | /
O=C(N/N=C/c1ccc(O)cc1O)/C(=C/c1ccccc1)CCO | -3 | 34 | 32 | / | / | /
Cn1cc(C(=O)NC2CCCCCC2)c(=O)c2cc(S(=O)(=O)N3CCCC3)ccc21 | -4 | 29 | 31 | 54 | / | 81
COc1ccc(/C=C2\CCc3ccccc3C2=O)cc1Cn1cccn1 | -2 | 2.2* | 2.9* | / | / | /
Cc1ccc(-c2nc3ccccc3[nH]2)cc1NC(=O)c1ccc2c(c1)OCO2 | -2 | 77 | 76 | / | / | /
O=C(COc1cc(Cl)c(Cl)cc1Cl)Nn1cnnc1 | 0 | 90 | 100 | 107 | 99 | 102
CCc1nc(N2CCCCC2)c2oc3ccccc3c2n1 | -2 | 94 | 94 | 77 | 87 | 92
O=C(NCCc1c[nH]c2ccccc12)c1ccc(S(=O)(=O)NCc2ccco2)cc1 | 0 | 74 | 70 | 39* | 96 | 70
SMILES | Phagocytosis inh | HCT116 PTEN-null | HCT116 bCat-KO | H69AR growth 86K | Lung fibro prol | HUVEC prolif 384
CC(=O)OCCCNc1cc(Sc2ccc(Cl)cc2)c2nonc2c1[N+](=O)[O-] | 10 | 1.6* | 1.5* | / | / | /
CCOC(=O)CSC1=C(C#N)C(c2ccccc2OCC)C(C#N)C(=O)N1 (centres undefined) | 2 | 91 | 95 | 27* | 93 | 70
CC1=CC(=O)c2ccccc2C1=O | / | 41 | 44 | / | / | /
CC(=O)Oc1c(C)cc(O)c2ccccc12 | -1 | 37 | 35 | 0.5* | 104 | 105
CCOc1cc(OCC)cc(C(=O)Nc2cccc(C(C)=O)c2)c1 | -6 | 100 | 96 | / | / | /
O=C(Nc1ccc2c(c1)CCC2)C1CCN(c2c3c(nc4ncnn24)CCC3)CC1 | -2 | 52 | 34 | 32* | 78 | 77
Clc1nc(NCc2cccnc2)nc(N2CCOCC2)n1 | / | 96 | 90 | 84 | 101 | 102
Cc1ccc2nc(N(CCCN(C)C)C(=O)c3ccc4c(c3)CCCC4)sc2c1 | 7 | 1.0* | 3.4* | / | / | /
Cc1ccc(-c2nc(NC(=O)c3ccc(S(=O)(=O)N(CCC#N)CCC#N)cc3)sc2-c2ccccc2)cc1 | -8 | 23 | 51 | / | / | /
CC(C)CNC(=S)NC(=O)c1ccc(Cl)cc1Cl | 2 | 100 | 91 | / | / | /
CCOC(=O)/C(=N\Nc1ccc(Cl)cc1)Sc1nnc(-c2ccc(OC)cc2)n1C | -3 | 93 | 95 | / | / | /
Cn1ncc(N=Cc2ccccc2)c1C(N)=O | -2 | 102 | 90 | 100 | 102 | 92
CCN(CC)S(=O)(=O)c1ccc(N2CCN(S(=O)(=O)c3ccc4c(c3)OCCO4)CC2)nc1 | / | 67 | 56 | 81 | 84 | 82
Cc1cc(Nc2c(C)n(C)n(-c3ccccc3)c2=O)n2c(nc3ccccc32)c1C#N | 0 | 87 | 95 | 104 | 100 | 93
COc1ccc(/C=N/NC(=O)CCc2c(C)n[nH]c2C)cc1O | 0 | 96 | 102 | 101 | 108 | 93
CN1CCN(C2=C(Cl)C(=O)C(c3cnc(N4CCCCC4)s3)=C(Cl)C2=O)CC1 | / | 1.6* | 1.7* | 1.6* | 5.8* | 70
Cc1cccc(C2(c3cccc(C)c3)CC2C(=O)Nc2ccc([N+](=O)[O-])cc2O)c1 (centres undefined) | -9 | 6 | 5.9* | / | / | /
O=C(CSc1nnc(-c2ccc(O)cc2)n1Cc1ccco1)c1cccs1 | 3 | 61 | 62 | 72 | 104 | 97
CCOC(=O)c1c(-c2ccccc2)oc2cc(CN(C)C)c(O)c(CN(C)C)c12 | / | / | / | 10* | 94 | 9.3*
Cc1ccc(NC(=O)NC2=N/C(=C(/C#N)C(=O)N3CCCC3)c3ccccc32)cc1 | 0 | / | / | 37* | 110 | 105
CC(=O)c1sc2nc(-c3cccs3)cc(C(F)(F)F)c2c1N | -3 | 56 | 60 | 50 | 93 | 78
Nc1c(C(=O)NCCc2ccc(Cl)cc2)sc2ccc(S(=O)(=O)N3CCCCC3)cc12 | / | 58 | 48 | / | / | /
c1ccc(-n2ncc3c2ncn2nc(CSc4nc5ccccc5s4)nc32)cc1 | 2 | / | / | 29* | 62 | 42
Cc1nn(Cc2ccc(Cl)cc2)c(C)c1NC(=O)CSc1nc2c(c(C(F)(F)F)n1)CCc1ccccc1-2 | / | 3.5* | 15 | / | / | /
O=C(Nc1ccc(-c2nc3ncccc3o2)cc1)c1ccco1 | -2 | 99 | 98 | 89 | 117 | 101
Cc1cccc(C)c1OCC(O)CN1CCC(CN2C(=O)c3cccc4cccc(c34)C2=O)CC1 (centres undefined) | 1 | 1.2* | 1.1* | / | / | /
